Rows were chosen to be rich in hits. Some 2% of all compounds tested hit in one or more screens of this group.
PLCg1 inh – inhibitors of human phospholipase C gamma1; inhibition, % at 12.2 µM; P19174; 370,000 compounds, 0.84% hits; purified PLC-gamma1, fluorogenic substrate, fluorescence; in the data active = inhibition above about 9.5%
PvdQ acylase – blocks Pseudomonas aeruginosa PvdQ acylase activity; purified PvdQ acylase, fluorescence plate reader; inhibition, % at 10 µM; 340,000 compounds, 0.063% hits; AID 488965; in the data active = inhibition above about 30%, passing the limit was not always enough;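 note: 0% = vehicle neutral wells and 100% = reference inhibitor wells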
PLC-beta3 inh – inhibitors of human phospholipase C beta3; Q01970; 370,000 compounds, 0.18% hits; AID 720704; Purified PLC-beta3, fluorogenic substrate, fluorescence; inhibition, % at 12.2 µM; in the data active = inhibition above about 11%;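 note: 0% = median of compound wells on plate and 100% = full blocker control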
VIM-2 inh – blocks Pseudomonas aeruginosa VIM-2 metallo-beta-lactamase; purified VIM-2, nitrocefin hydrolysis, epi-absorbance fluorescence; inhibition, % at 5.6 µM; 290,000 compounds, 0.89% hits; AID 1527;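 active = inhibition above the mean of all tested compounds plus 3 SD, cutoff set per screening run, cut at about 7.5% in these data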;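 note: red hydrolysis product quenches plate fluorescence so inhibitors raise well fluorescence; 0% = enzyme with DMSO and 100% = DMSO without enzyme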
IMP-1 inhibitor – blocks Pseudomonas aeruginosa IMP-1 metallo-beta-lactamase; purified IMP-1, nitrocefin hydrolysis, epi-absorbance fluorescence; inhibition, % at 5.6 µM; 290,000 compounds, 0.45% hits; AID 1556;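 active = inhibition above the mean plus 3 SD of all compounds in the same screening run, cut at about 4.5% in these data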;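 note: 0% = IMP-1 with DMSO and 100% = DMSO wells lacking enzyme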
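assay system = purified recombinant IMP-1 metallo-beta-lactamase enzyme | schedule = 15 min preincubation plus 25 min reaction at 25 °C | signal = Epi-absorbance fluorescence, 480 nm excitation, 530 nm emission | read-out basis = percent inhibition from optical density relative to buffer-blank wells | controls = IMP-1 with DMSO as 0%, enzyme-free DMSO as 100%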
An asterisk follows results filed as active; i = inactive; . = no result given.

SMILES | PLCg1 inh | PvdQ acylase | PLC-beta3 inh | VIM-2 inh | IMP-1 inhibitor
COc1ccc(CCNC(=O)c2cccc(S(=O)(=O)N3CCc4ccccc4C3)c2)cc1 | 0.3 | 43.9* | -5.1 | . | .
CCCC(=O)C1C(=O)CC(C)(C)C(c2cc(C)no2)C1=O (centres undefined) | 3.0 | 6.7 | -4.5 | -2.3 | -3.5
CCCC(=O)OC[C@H]1CN([C@H](C)c2ccccc2)S(=O)(=O)c2c(F)cccc2O1 | 2.4 | . | 2.2 | . | .
COc1ccc(C2=C(C=O)Cc3ccccc3O2)cc1 | 3.3 | 109.9* | -5.8 | . | .
CCN(CC)CCCN1C(=O)C2=C(C1=O)C1N(C)c3ccccc3[C@@]13C[C@@H](CO)N(C(=O)CCC(=O)OC)C3=N2 (some centres undefined) | -0.4 | . | 1.1 | . | .
O=C(O)C1=C(C(=O)Nc2cc(C(F)(F)F)ccc2Cl)CCCC1 | -0.2 | -24.9 | -1.9 | 3.5 | 9.9*
C[C@@H]1CN(C(=O)OC(C)(C)C)CCN1c1ccc(N2CCN(Cc3ccccc3)[C@@H](C)C2)c(C#N)c1 | -76.9 | . | -67.7 | . | .
S=c1[nH]nc(-c2ccco2)n1/N=C/C(Cl)=C/c1ccccc1 | -3.2 | 2.4 | -7.6 | 8.1* | -3.3
O=C(O)C1=C[C@H](c2csc3ccccc23)C[C@H](OCCCCO)O1 | -24.5 | -7.4 | -25.5 | 9.5* | 3.1
Cc1c(OCC(=O)N[C@H](C(=O)O)c2ccccc2)ccc2c3c(c(=O)oc12)CCCC3 | -63.1 | -6.4 | -75.3 | 11.6* | -5.3
Cc1nc(NCCN2CCOCC2)c2oc3ccccc3c2n1 | 1.5 | -13.1 | 2.1 | 4.3 | -2.7
CCC(=O)OCCCN1CCC2(CCC(c3ccccc3)CC2)C1=O (centres undefined) | 0.0 | . | -5.0 | . | .
COc1ccc(CN(C)CCc2ccccn2)cc1OC | 10.6* | -5.5 | 12.8* | -1.7 | -1.5
CCOC(=O)c1c(-c2ccccc2)oc2ccc(OCC(O)CN(C)C)cc12 (centres undefined) | -368.8 | -10.2 | i | 8.9* | -3.1
COC(=O)C[C@@H]1CC[C@@H]2[C@@H](COc3ccc(NS(=O)(=O)c4ccc(F)cc4)cc3C(=O)N2C)O1 | 0.6 | . | -0.3 | . | .
Cc1nnc(SCC(=O)n2c3c(c4ccccc42)CCCC3)s1 | 3.1 | -6.9 | -0.5 | 9.8* | -0.5
COC(=O)[C@]12C[C@H](CC(=O)NCc3cccs3)C(=O)N(Cc3ccc4c(c3)OCO4)C1=C[C@H](C(C)(C)C)O[C@@H]2C | 4.6 | . | 2.3 | . | .
COC(=O)[C@]1(C#N)CC(=O)N(Cc2ccc(Cl)cc2)[C@@H]1c1ccc(OC)cc1 | 1.9 | . | -1.1 | . | .
CC(C)(N[C@@H](Cc1ccccc1)C(=O)NCC(c1ccccc1)c1ccccc1)C(=O)NC1CCCCC1 | -1.4 | . | 0.0 | . | .
CCOC(=O)c1ccc(N2C(=O)C(C)=C(C)C2=O)cc1 | 4.6 | 37.6* | 0.4 | -2.4 | 0.8
Cc1c(OC(C)C(=O)NCC(O)c2ccccc2)ccc2c3c(c(=O)oc12)CCCC3 (centres undefined) | -12.8 | 8.3 | -31.7 | 10.5* | 1.6
CCOc1cc(C(N)=O)cc(Br)c1OC | 0.1 | -6.4 | -2.5 | 1.8 | 4.6*
CC(C)(C)C(=O)NC(=S)Nc1ccccc1C(=O)Nc1ccccc1 | -1.3 | -7.5 | -0.9 | -1.0 | 17.2*
COc1ccc(-c2cc(NCCc3ccncc3)n3ncnc3n2)cc1 | -12.1 | 2.2 | -12.4 | 2.4 | -2.0
Cc1ccc(-n2ncc(C(=O)Nc3cc(Cl)cc(Cl)c3)c2C2CCNCC2)cc1C | 9.8* | -10.2 | 2.1 | 0.7 | -3.2
SMILES | PLCg1 inh | PvdQ acylase | PLC-beta3 inh | VIM-2 inh | IMP-1 inhibitor
O=C(COc1ccccc1Cl)N1CCCC1 | 1.1 | 2.0 | 1.1 | -0.4 | -0.5
Cc1cc(Nc2ccc3c(c2)OCCO3)n2nc(C)nc2n1 | 3.7 | 4.1 | 0.7 | 14.1* | -3.3
COC(=O)[C@]12C[C@H](CC(=O)N3CCCC3)C(=O)N(Cc3cccc4ccccc34)C1=C[C@H](C(C)(C)C)O[C@@H]2C | 2.4 | . | 1.5 | . | .
O=[N+]([O-])c1nn(-c2ccc(Cl)cc2)n(O)c1=NCc1ccccc1 | 0.9 | 40.8* | -4.9 | 1.8 | -1.3
CCCCCCn1cc(CN2CC=CS2(=O)=O)nn1 | 0.3 | . | 1.4 | . | .
COc1cc(CNCc2ccccc2)cc(Cl)c1OC | 1.3 | -1.4 | -1.2 | -3.2 | -1.1
COc1ccc(OC)c2c1C(=O)C(Cl)=C(Cl)C2=O | -9.9 | 4.6 | -20.0 | 8.3* | -1.6
Cc1ccc(NC(=O)CN(C)C(=O)CSc2nncn2C)cc1 | 0.5 | 6.8 | -4.0 | -3.1 | -4.5
CCCN1CCS(=O)(=O)N(Cc2cn(Cc3ccc(F)cc3)nn2)C(C(=O)OC)C1 (centres undefined) | 1.1 | . | -0.2 | . | .
CC1CCN(c2ccccc2NC(=S)NC(=O)c2cccs2)CC1 | 0.4 | -9.9 | -2.5 | -2.3 | -4.5
O=C(NCc1cccc(Cl)c1)O[C@H]1CC[C@@]23CCCN2C(=O)CCC[C@H]3C1 | -0.3 | . | -0.7 | . | .
FC(F)(F)c1ccc(Cn2ccc3ccc(-c4ccc5ccn(Cc6ccc(C(F)(F)F)cc6)c5c4)cc32)cc1 | -30.6 | . | -39.6 | . | .
COCc1cn(-c2ccc3c(c2)[C@]2(CC(=O)N(C)C2c2ccccc2)C(=O)N3CC(C)C)nn1 (some centres undefined) | 1.7 | . | 2.3 | . | .
Cn1c(=O)n(Cc2ccccc2)c(=O)c2c1nc1n2CCCN1Cc1ccccc1 | 11.1* | -1.0 | 0.4 | -3.6 | -4.5
O=C1[C@@H](C2CCCCC2)[C@@H]2c3ccccc3C=NN2[C@@H]2c3ccccc3C=NN12 | -1.2 | . | -4.4 | . | .
CCn1c2ccccc2c2cc(C=NNC(=O)c3cc(-c4ccc(OC)cc4)n[nH]3)ccc21 | -238.3 | . | -341.2 | . | .
COc1ccc(N2CCc3c(C)nc4c(OC)cccc4c32)cc1 | -64.8 | 24.6 | -109.2 | 12.1* | -1.8
CCOc1ccc(N2CC(=O)SC2=S)cc1 | 0.8 | -2.5 | -3.0 | -2.6 | -3.3
CCn1c2ccc(F)cc2c2nnc(SCCN3CCCCC3)nc21 | -0.9 | -17.0 | -7.4 | 10.4* | -3.1
Cc1ccccc1NC(=O)N(C)[C@H]1C[C@H]2c3[nH]c4c(-c5ccccc5)cccc4c3CCN2C[C@H]1[C@H](C)O | -40.9 | . | -51.4 | . | .
O=C(Cn1nc(CNc2ccc(Cl)cc2)[n+]2c1CCCCC2)c1ccc(Br)cc1 | 3.7 | 7.7 | 3.5 | -1.5 | 0.7
CN1CCN(c2ccccc2NC(=O)c2ccc(-c3cccc(Cl)c3)o2)CC1 | -30.3 | -10.1 | -51.8 | -1.4 | -3.9
Cc1ccc(S(=O)(=O)N2CCN(c3ccnc4cc(Cl)ccc34)CC2)cc1 | -4.9 | -14.4 | -8.8 | 10.2* | -0.4
O=S1(=O)CCN2C(c3ccco3)=CSC2=N1 | 1.6 | -11.2 | 2.5 | -1.4 | -1.2
COc1cccc(-c2nn(C)c3sc(C(=O)NCc4ccc(C)o4)cc23)c1 | -149.9 | -11.3 | -185.2 | -1.3 | 4.7*
O=C(OC12CCCN(C1)/C(=C/c1cccc(Cl)c1)C2)c1cccc(F)c1 (centres undefined) | 2.2 | . | -1.2 | . | .
CCOCCCNC(=O)c1cn(C)c(=O)c2cc(OC)c(OC)cc12 | 2.8 | -17.3 | 5.1 | -1.3 | 4.7*
CN(C(=O)c1ccccc1OC1CCN(S(C)(=O)=O)CC1)C1CCOC1 (centres undefined) | 1.2 | 0.1 | -0.1 | -0.7 | -2.1
Cc1ccc(N=c2c([N+](=O)[O-])nn(-c3ccc(Cl)cc3)n2O)cc1C | -0.7 | -19.1 | -7.5 | -2.4 | 11.6*

Screens (PubChem)
